Reference: ChEMBL document CHEMBL1131230 (J Med Chem, 1998)

Experiments:
[1] = molecular target: GABA-A receptor; anion channel; assay: Inhibition of [35S]TBPS binding to GABA-A receptor in rat cerebral cortex.; assay type: tissue-based
In short: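 Unwashed cortical membranes from male Sprague-Dawley rats (180-200 g), homogenized in 50 mM Tris-citrate pH 7.4 with […], centrifuged at 20000g and resuspended in buffer. Final 1 nM [35S]TBPS with 0.20-0.25 mg protein and NaCl, 90 min at 25 °C, then GF/B filtration and scintillation counting. Nonspecific binding defined with 100 µM picrotoxin.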

[2] = molecular target: T1, GABA A receptor alpha-1/beta-1/gamma-2 (Homo sapiens, UniProt P14867+P18505+P18507); assay: Modulation of GABA-induced chloride currents in Xenopus laevis oocytes expressing human alpha-1-beta-1-gamma-2 GABA-A receptor subunits; assay type: functional, cell-based, Oocyte
T1 sequence (P14867 whole entry): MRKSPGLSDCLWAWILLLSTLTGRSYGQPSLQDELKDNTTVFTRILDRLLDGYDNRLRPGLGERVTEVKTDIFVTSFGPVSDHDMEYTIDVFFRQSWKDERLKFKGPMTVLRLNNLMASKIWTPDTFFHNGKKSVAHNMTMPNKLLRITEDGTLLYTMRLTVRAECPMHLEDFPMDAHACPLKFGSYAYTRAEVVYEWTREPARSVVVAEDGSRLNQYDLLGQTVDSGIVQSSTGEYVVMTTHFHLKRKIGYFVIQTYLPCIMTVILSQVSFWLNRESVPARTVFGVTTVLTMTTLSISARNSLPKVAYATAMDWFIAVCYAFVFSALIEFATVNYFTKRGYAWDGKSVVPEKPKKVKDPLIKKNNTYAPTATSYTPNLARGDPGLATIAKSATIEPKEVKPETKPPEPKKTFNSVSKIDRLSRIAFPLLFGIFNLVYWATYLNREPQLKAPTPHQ
T1 sequence (P18507 whole entry): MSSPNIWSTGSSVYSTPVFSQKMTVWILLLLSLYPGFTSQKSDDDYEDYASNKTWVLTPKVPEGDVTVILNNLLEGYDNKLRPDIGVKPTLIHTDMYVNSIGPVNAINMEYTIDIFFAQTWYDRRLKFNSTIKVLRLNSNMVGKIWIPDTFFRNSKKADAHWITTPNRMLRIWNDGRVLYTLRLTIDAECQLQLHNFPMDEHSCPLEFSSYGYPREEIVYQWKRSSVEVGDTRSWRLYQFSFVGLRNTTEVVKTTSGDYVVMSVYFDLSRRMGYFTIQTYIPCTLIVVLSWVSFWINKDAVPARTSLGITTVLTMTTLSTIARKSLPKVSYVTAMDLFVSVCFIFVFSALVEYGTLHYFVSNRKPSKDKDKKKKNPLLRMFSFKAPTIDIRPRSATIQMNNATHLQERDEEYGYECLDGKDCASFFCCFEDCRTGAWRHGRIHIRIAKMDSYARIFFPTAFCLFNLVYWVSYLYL
T1 sequence (P18505 whole entry): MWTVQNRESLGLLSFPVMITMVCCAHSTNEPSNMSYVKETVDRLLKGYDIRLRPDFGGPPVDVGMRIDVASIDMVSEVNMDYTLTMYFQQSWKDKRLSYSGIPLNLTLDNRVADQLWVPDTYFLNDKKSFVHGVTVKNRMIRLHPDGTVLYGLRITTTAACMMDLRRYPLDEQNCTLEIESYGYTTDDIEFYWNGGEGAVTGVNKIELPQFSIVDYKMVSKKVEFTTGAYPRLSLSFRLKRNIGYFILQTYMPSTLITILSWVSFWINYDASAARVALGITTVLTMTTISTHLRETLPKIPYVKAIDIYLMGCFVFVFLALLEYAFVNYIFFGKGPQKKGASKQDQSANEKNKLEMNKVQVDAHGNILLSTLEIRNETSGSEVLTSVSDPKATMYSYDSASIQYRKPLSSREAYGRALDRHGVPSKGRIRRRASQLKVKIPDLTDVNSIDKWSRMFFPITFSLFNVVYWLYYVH
In short: (§1)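 Human α1, β1 and γ2 subunit cDNAs in pCDM8 (1.5 ng/30 nL) injected into nuclei of defolliculated stage V-VI Xenopus oocytes, which were cultured at 19 °C in supplemented MBS. Recording by two-electrode voltage clamp at -70 mV about 24 h after injection, with MBS perfusion at room temperature. Compounds came from 10 mM DMSO stocks diluted in MBS. Responses were normalized to a GABA control response, either EC20 or 10 mM GABA.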

[3] = molecular target: T2, GABA A receptor alpha-1/beta-1/gamma-2 (Homo sapiens) (UniProt P14867+P18507+P18505); assay: Direct activation of chloride currents (percentage of 10 mM GABA response) in Xenopus laevis oocytes expressing human alpha-1-beta-1-gamma-2 GABA-A receptor subunits; assay type: functional, cell-based; details: Oocyte; in short: as §1
[4] = Partition coefficient (logP); assay type: physicochemical; details: octanol/water
[5] = molecular target: T2, GABA A receptor alpha-1/beta-1/gamma-2 (Homo sapiens); assay: Modulation of GABA-induced chloride currents (percentage of GABA EC20 response) against human alpha-1-beta-1-gamma-2 GABA-A receptor subunits expressed in Xenopus laevis oocytes; assay type: functional, cell-based; details: Oocyte; in short: as §1
[6] = molecular target: T1, GABA A receptor alpha-1/beta-1/gamma-2; assay: Direct activation of chloride current in Xenopus laevis oocytes expressing human alpha-1-beta-1-gamma-2 GABA-A receptor subunits; assay type: functional, cell-based, Oocyte; in short: as §1
[7] = tested on: GABA-A receptor; anion channel; assay: In vitro inhibition of [35S]TBPS binding to Gamma-aminobutyric acid A (GABA-A) receptor of rat cerebral cortex (No displacement); assay type: tissue-based

Compound	IC50 [1]	logP [4]	also measured
CC(C)c1cc(I)cc(C(C)C)c1O	1.2 µM	5.75	EC50 [2]: 12 µM; Max activation [3]: 36%; Max potentiation [5]: 311%; EC50 [6]: 51 µM
CC(C)c1cc(CN(C)C)cc(C(C)C)c1O	739 µM	2.5	–
CC(C)c1cccc(C(C)C)c1OC(=O)CN1CCCC1	6.52 µM	–	–
COc1c(C(C)C)cccc1C(C)C	37 µM	–	–
CC(C)c1cc(NS(C)(=O)=O)cc(C(C)C)c1O	131 µM	3.14	–
CC(C)c1cc(Cl)cc(C(C)C)c1O	1.44 µM	5.34	EC50 [2]: 10 µM; Max activation [3]: 37%; Max potentiation [5]: 205%; EC50 [6]: 38 µM
CC(C)c1cc([N+](=O)[O-])cc(C(C)C)c1O	1.95 µM	4.71	–
COS(=O)(=O)c1cc(C(C)C)c(O)c(C(C)C)c1	9.4 µM	3.7	–
CC(=O)Nc1cc(C(C)C)c(O)c(C(C)C)c1	–	–	IC50 [7]: Not Active
CC(C)c1cccc(C(=O)O)c1O	–	–	IC50 [7]: Not Active
CCCN(CCC)CC(=O)Oc1c(C(C)C)cccc1C(C)C	–	–	IC50 [7]: Not Active
CC(C)c1cc(NC(=O)C(F)(F)F)cc(C(C)C)c1O	14 µM	4.46	–
CC(C)c1cc([N+](C)(C)C)cc(C(C)C)c1O.[I-]	–	–	IC50 [7]: Not Active
CC(C)c1cccc(C(C)C)c1OC(=O)c1ccccc1	15.2 µM	–	–
CC(C)c1cc(C=O)cc(C(C)C)c1O	5.8 µM	4.3	–
COC(=O)c1cccc(C(C)C)c1O	39.5 µM	–	–
CC(=O)Oc1c(C(C)C)cccc1C(C)C	8.5 µM	–	–
CC(C)c1cc(N)cc(C(C)C)c1O	23.6 µM	3.1	–
CC(C)c1cc(N(C)C)cc(C(C)C)c1O	5.7 µM	4.52	–
CC(C)c1cccc(C(C)C)c1O [PROPOFOL]	–	4.33	EC50 [2]: 8 µM; Max activation [3]: 38%; Max potentiation [5]: 296%; EC50 [6]: 44 µM
CC(C)c1cccc(C(C)C)c1OC(=O)CN1CCOCC1	–	–	IC50 [7]: Not Active
COC(CNCC(=O)Oc1c(C(C)C)cccc1C(C)C)OC	15.6 µM	–	–
CCN(CC)CC(=O)Oc1c(C(C)C)cccc1C(C)C	21.8 µM	–	–
CC(C)c1cc(C(=O)c2ccccc2)cc(C(C)C)c1O	0.85 µM	5.91	EC50 [2]: 9 µM; Max activation [3]: 41%; Max potentiation [5]: 220%; EC50 [6]: 47 µM
CC(C)c1cc(Br)cc(C(C)C)c1O	1.07 µM	5.49	EC50 [2]: 12 µM; Max activation [3]: 34%; Max potentiation [5]: 223%; EC50 [6]: 38 µM
